Measurements taken from ChEMBL document CHEMBL4513216, “Probing the Open Global Health Chemical Diversity Library for Multistage-Active Starting Points for Next-Generation Antimalarials” (ACS Infect Dis, 2020).

Experiment: Toxicity liver stage against HepG2, at 10uM
Format: cell-based
Design: test concentration 10 uM, cell line HepG2-A16-CD81EGFP
Settings: human, HepG2-A16-CD81EGFP cells; read-out: INHIBITION
In short: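 Uninfected HepG2-A16-CD81EGFP cells, 3 × 10^3 per well, 1536-well, plated on prespotted compound at 10 μM final, parasite-free screening media added to match infected plates; puromycin 10 μM positive, DMSO 0.5% negative; run in parallel with 48 h PbLuc assay at 37 °C, 5% CO2; viability by CellTiter-Glo luminescence, normalized to controls.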

SMILES | cytotoxicity at 10 µM
Cc1noc([C@]23COC[C@H]2CN(Cc2cc(C)on2)C3)n1 | 0.841%
CC(C)(C)C1SCC(=O)Nc2c1c(O)nn2C1CCCCC1 (centres undefined) | -16.7%
O=C(CSc1ccccn1)NCc1ccc2c(c1)CCC(=O)N2 | 20%
Cc1ccc(F)c(C(=O)N2C[C@@H](C(=O)O)[C@H](c3ccncc3)C2)c1Cl | -2.37%
Cc1csc(N2CCN(Cc3cccnc3)CC2C)n1 (centres undefined) | 11.2%
COC1CCN(c2ccc(F)cc2CN(C)C(C)C(N)=O)CC1 (centres undefined) | 9.13%
CC(C)(C)c1noc(CCC(=O)NCC2CCS(=O)(=O)C2)n1 (centres undefined) | -18.1%
CC[C@@H]1N(Cc2ccsc2)CCC[C@]12CCC(=O)N2CCOC | 7.36%
c1cnc(NCc2noc3c2CN(C2CCOCC2)CC3)nc1 | -6.23%
CCc1oc(C(=O)NCCc2cc(O)nc(C)n2)cc1CN1CCCC1 | 13.1%
CSc1nccc(N2CCC(NCc3ccc4nsnc4c3)CC2)n1 | 28.3%
CN(C)c1ncccc1CNC(=O)N1CCCC1CN1CCCC1 (centres undefined) | -12.4%
CCOC(C)c1noc(CN(C)C(=O)c2cc3ccccn3c2)n1 (centres undefined) | 7.17%
CCCN(CCS(C)(=O)=O)C1CCc2ccccc2C1 (centres undefined) | -5.08%
CN1CC2(CCC(C(=O)N3CCOCC3)CC2)Oc2ccccc2C1=O (centres undefined) | 5.91%
O=C(c1ccnnc1)N1CCO[C@H]2[C@@H](OCc3cccnc3)CC[C@@H]21 | 2.93%
COCc1nc(C(=O)N2CCCCC2Cn2cc(C)cn2)cs1 (centres undefined) | 3.18%
CCC(C(=O)NCc1csc(N2CCOCC2)n1)n1cccn1 (centres undefined) | -2.88%
CC(C(=O)O)n1nc(C(F)(F)F)c(Br)c1C1CC1 (centres undefined) | 10.3%
O=C(Cc1csc(-c2ccc(Cl)cc2)n1)NC(C(=O)O)c1ccccc1 (centres undefined) | 4.91%
O=c1c2cccnc2cnn1CC(O)c1ccc(F)c(F)c1 (centres undefined) | -7.44%
COC(=O)c1cc(C(=O)N2CCCCC2C)n(-c2ccccc2)n1 (centres undefined) | -13.7%

SMILES | cytotoxicity at 10 µM
CCN1CCNC(=O)C12CCN(S(=O)(=O)c1ccccc1)CC2 | 0.464%
O=C(O)Cn1ccc(=O)c2ccccc21 | -9.24%
CCc1c(C)nc2n(c1=O)CC(C(=O)Nc1ncccc1C)CS2 (centres undefined) | 7.14%
CC(Cc1ccccc1F)NC(=O)CCC1=NC(=C2N=CN=N2)NO1 (centres undefined) | 7.69%
Cc1cc(C)c(CNC(=O)NCc2nnc3n2CCCCC3)c(=O)[nH]1 | -1.34%
CC(C)c1ncc2c(n1)CN(Cc1nc(-c3cccs3)no1)CC2 | -7.91%
Cc1ccc(-c2nc(CN3CC(n4nc(C)cc4C)C3)no2)cc1 | -1.64%
CCc1nc(C2CCCN2Cc2nccn2CC(F)(F)F)no1 (centres undefined) | -17.2%
Cc1nc(CN2CCc3ncnc(-c4ccccc4)c3CC2)cs1 | -81.1%
c1cncc(C2CC3(CCN(c4cnccn4)CC3)c3ccccc32)c1 (centres undefined) | 11.2%
O=S(=O)(NCc1cccnc1OC1CCCC1)N1CCOCC1 | 1.46%
Cc1cnn(CC2CCCN2C(=O)c2cn(-c3ccccc3)nc2C)c1 (centres undefined) | -9.39%
Cc1ccc(-c2cc(C(=O)O)sn2)cc1 | 2.2%
CCOC(=O)N1CCN(C(=O)c2cc(-c3ccccc3F)on2)CC1 | 1.14%
CCc1ccccc1CN1CC[C@@]2(O)CCN(S(=O)(=O)N(C)C)C[C@H]2C1 | -2.19%
CCCn1c(C)c(CC(=O)NCCNC(C)=O)c2c1CC(C)(C)CC2=O | 6.2%
CC(C)NC(=O)[C@H]1CCS(=O)(=O)[C@@H]2CN(c3ncc(F)cn3)C[C@H]12 | -136%
CCc1nnc2n1CCN(CC(=O)Nc1cc(C)on1)C2 | 5.18%
COCC(=O)N[C@H]1C[C@@H](Cc2cc(CN3CCCCC3)on2)C1(C)C | -8.12%
COCCN(C)CCN1CC2(CCN(C3CCNCC3)CC2)OC1=O | 1.64%
COCCC(=O)NCC(O)c1c(F)cccc1F (centres undefined) | -2.38%
N#Cc1cccc(C(=O)N2CCCC(C(=O)CCc3ccccc3)C2)c1 (centres undefined) | 0.488%

SMILES | cytotoxicity at 10 µM
O=C(c1cc2c([nH]c1=O)CCC2)N1CCCCC1c1cccc(F)c1 (centres undefined) | -6.22%
c1ccc(CN2C[C@@H]3CCCO[C@@H]3[C@H](Nc3ccccn3)C2)nc1 | -7.39%
COc1ccc(CNC(=O)C2(C#N)CCCC2)cc1 | -17.7%
CCC(C)NC(=O)c1cccc(CNC(=O)CC(F)(F)F)c1 (centres undefined) | 6.99%
CCc1cccc(OCC(=O)N2CCCC(n3cncn3)C2)c1 (centres undefined) | -7.62%
CN(C)S(=O)(=O)NC(=O)CC(c1ccccc1)C(F)(F)F (centres undefined) | -39.5%
CCS(=O)(=O)N1CC[C@@H]2[C@H](COCC3CC3)CN(C)C(=O)[C@@H]2CC1 | -4.79%
Cc1nc(C)n(CC2CCCN2CC(=O)Nc2nncs2)n1 (centres undefined) | 14.3%
c1cncc(COCc2n[nH]c3c2CN(Cc2ccco2)C3)c1 | 9.01%
COCCCN1C(=O)CC(N2CCN(c3ccc(F)cc3)CC2)C1=O (centres undefined) | 2.57%
CN1CC(C(=O)NCc2ccnc(-n3cccn3)c2)CC1=O (centres undefined) | -0.867%
CCc1cnc(N2CCN(Cc3ccncc3)CC2)s1 | 40.8%
O=C(OCCF)c1cccc(C(=O)N2CCCC2)n1 | 0.684%
c1cc(CN2Cc3nccn3CC(Cn3cncn3)C2)ccn1 (centres undefined) | -134%
COCCN(Cc1cccs1)c1nc(CCN)nc2ccccc12 | 4.49%
O=C1Nc2ccccc2CC12CCCN2Cc1cccnc1 (centres undefined) | 7.27%
CC(NC(=O)N1CCN(c2cccs2)CC1)c1ccncc1 (centres undefined) | 15.8%
COc1ccc(CCNC(=O)N2CCN(C)[C@@H]3CS(=O)(=O)C[C@@H]32)cc1 | 6.05%
CSCCC(NC(N)=O)C(=O)Nc1ccc(-n2cccn2)nc1 (centres undefined) | 4.78%
CC(C)n1ccnc1C1CCCN(c2ccnc3ccccc23)C1 (centres undefined) | 38.4%
CC(C)NC(=O)[C@@H]1Cc2[nH]cnc2CN1CCCc1ccccc1 | 10.1%
CCCNCc1ncc(C)c(OC)c1C | 0.105%

SMILES | cytotoxicity at 10 µM
Cc1cc(C(=O)N[C@H]2COC[C@@H]2N2CCOCC2)c2ccc(F)cc2n1 | -48.2%
O=C1CO[C@H](c2ccc(NS(=O)(=O)Cc3ccccc3)cc2)[C@@H](CO)N1 | 40.8%
CCOc1ccccc1NC(=O)CN(C)Cc1ccccc1Cl | -6.93%
Cc1nc(-c2ccccc2)c(C(=O)N2CCC3(CC(=O)NC3=O)C2)s1 (centres undefined) | -3.89%
CN(C)C(CNC(=O)c1nc(N2CCOCC2)ncc1Cl)c1ccco1 (centres undefined) | 7.96%
C1CC(c2noc(C3CC3)n2)N(Cc2nc(C3CC3)no2)C1 (centres undefined) | -12.8%
CCN(C)CC(=O)N1CCN(Cc2ccccc2)[C@@H]2CS(=O)(=O)C[C@@H]21 | -5.18%
CCOCCCC(=O)NS(=O)(=O)c1ccc(C)s1 | 10%
Cn1cncc1C(=O)N1CCOC2(COCCN(CC3CC3)C2)C1 (centres undefined) | 9.17%
COc1cc(CN(C)C(=O)Cc2c(C)nn(C)c2C)ccc1OC(F)F | 39.2%
O=C1NCC2(CCCN(C(=O)CCn3cnc4ccccc43)CC2)O1 (centres undefined) | -4.8%
Cc1ncc2c(n1)CCCC2NC(=O)c1cnn(Cc2ccccc2)c1 (centres undefined) | -4.49%
O=C(Nc1cnccn1)[C@H]1COC[C@H]2CN(c3ncc(F)cn3)C[C@H]21 | -0.695%
CCOc1ccc(NC(=O)c2cc(C)c(C)o2)cc1CO | 3.78%
CC(C)c1nc(CN(C)C(=O)CCS(=O)(=O)c2ccccc2)no1 | -20.3%
COCCC(C)NC(=O)c1cc(Br)c2c(c1)OCCO2 (centres undefined) | -13.4%
Cc1cc(N)nc(SC2CCN(c3ccccc3)C2=O)n1 (centres undefined) | -0.572%
Cn1cnc2c1CCN(Cc1noc(-c3ccccc3)n1)C2 | -1.96%
Cc1nnc(CN(C)C2CCN(Cc3nc4ccccc4n3C)C2)o1 (centres undefined) | -10.1%
NC(=O)c1csc(N2CCCC(c3nc4ccccc4[nH]3)C2)n1 (centres undefined) | 8.5%
CC(C)N1CCC(Cc2cncc(-c3cc(F)ccc3C(=O)O)n2)C1 (centres undefined) | -6.88%
O=C(Nc1cccc(OCC(F)F)n1)c1ccncc1F | -3.33%

SMILES | cytotoxicity at 10 µM
Cc1cc(C(=O)N(CC(=O)O)CC(C)C)ccc1F | -6.07%
CC(C)(CNc1ccccc1S(=O)(=O)C(F)F)N1CCOCC1 | 12.2%
O=C(NCCCn1ccnc1)c1cccnc1OCC(F)(F)F | 6.58%
Cc1c(C(=O)O)nnn1Cc1cccc(C(F)(F)F)c1 | -2.93%
Cc1cnn(CC2CCCN2C(=O)c2cccnc2-n2cncn2)c1 (centres undefined) | -3.29%
CCC(C)N(C)CCNC(=O)NCc1cccc(-n2cncn2)c1 (centres undefined) | -8.1%
CCc1noc(CCC(=O)N[C@@H]2CC[C@@H](n3ccnc3)[C@@H]2O)n1 | -15.5%
O=C(NCCN1CCCCCC1)c1coc(COc2ccc(F)cc2)n1 | -4.07%
Cc1cccc2cc(CO)c(N3Cc4cnc(C(C)(C)C)nc4C3)nc12 | 10.6%
O=C(NCc1ccc2[nH]c(=O)[nH]c2c1)c1ccc(CN2CCCC2)o1 | -0.987%
CN(C)c1ncc(I)c(C2CCCN2S(C)(=O)=O)n1 (centres undefined) | 3.8%
COCC(C)(C)NC(=O)CC(c1ccccc1)C(F)(F)F (centres undefined) | -50.1%
CCS(=O)(=O)N1C[C@H]2CN(CC3CC3)C(=O)[C@H]2C1 | 0.797%
CCOc1c(Br)cc(C2c3c(n[nH]c3C)N=C3COC(=O)C32)cc1OC (centres undefined) | 47.1%
CCc1noc(C(C)N2CCNCC2)n1 (centres undefined) | -3.46%
CC(C)C1CCCN1C(=O)c1ccc(-n2ncc(C#N)c2N)cc1 (centres undefined) | -1.89%
Cc1cc(C)c(CNc2cnc3ccccc3n2)c(=O)[nH]1 | 41.8%
CN(C)CCn1c(=O)oc2ccc(NC(=O)CC(C)(C)C)cc21 | -2.28%
Cc1cc(C(=O)O)cc(S(=O)(=O)Nc2ccc3c(c2)OCO3)c1C | 0.89%
Cn1nnnc1SCCC(=O)NCC(C)(C)c1ccccc1F | 5.68%
CC(O)CN1CCN(C(=O)c2ccn(-c3cccc(Cl)c3)n2)CC1 (centres undefined) | -6.8%
